“And” between values parts separate entries of the source, which are not always exact repeats. Identical values can stand only once.
Key:
[1] = format: in vivo, human; conditions: healthy volunteers, diet rich in fruits, vegetables, tea, and wine
Procedure, shortened: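 Volunteers on a flavonoid-rich diet also took oral flavonoid/isoflavone tablets; urine was sampled 5 h post-dose. Urine was deproteinised with acetonitrile/methanol, hydrolysed with β-glucuronidase/sulfatase (H. pomatia, pH 4.66, 18 h, 37 °C), cleaned by SPE and run on reversed-phase UHPLC (0.05% TFA/acetonitrile gradient, 25 °C, UV 254 and 280 nm). Amounts came from calibration curves in blank urine; identities were confirmed by HPLC–ESI-MS–MS.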

[2] = format: in vivo, human; conditions: for approximate average daily output in urine: assuming the mean 24-h urine volume is 1.4 L; for AUC(0-inf) / AUC(0-t) / Tmax / half-life: human, urine, po; for percentage excreted in urine within 24 h of the administered dose: within 24 h after ingestion of the tablets
Procedure, shortened: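 Healthy volunteers (21–48 y) took oral flavonoid/isoflavone tablets. Processing: acetonitrile/methanol precipitation, centrifugation, β-glucuronidase/sulfatase (H. pomatia) hydrolysis at pH 4.66 for 18 h at 37 °C, then SPE. Reversed-phase UHPLC used a 0.05% TFA/acetonitrile gradient, UV 254/280 nm, and blank-urine calibration. Kel came from terminal-slope regression; t1/2 = 0.693/Kel.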

[3] = human urine, oral pharmaceutical preparations, n = 6, mean±S.D.

SMILES | mean concentration in urine [1] | approximate average daily output in urine [2] | C max, peak concentration in urine [2, 3] | percentage excreted in urine within 24 h of the administered dose [2] | further results
Oc1cc(O)c2c(c1)O[C@H](c1ccc(O)c(O)c1)[C@H](O)C2 [(−)-EC, (−)-epicatechin] | 2724.26 ng/mL |  |  |  | 
COc1cc2c(=O)c(-c3ccc(O)cc3)coc2cc1O[C@@H]1O[C@H](CO)[C@@H](O)[C@H](O)[C@H]1O [GLY, glycitin] |  | ~1.73 mg | 5482.33 ± 10.78 ng/mL and 5482.3 ± 10.8 ng/mL | 30% | T max, time to reach peak concentration ([2]; human urine, oral pharmaceutical preparations, n = 6): 5 h; AUC(0–t), area under the urine concentration–time curve [2, 3]: 86628.8 ± 1769.0 µg·h/mL; AUC(0–∞), area under the urine concentration–time curve [2, 3]: 86678.1 ± 1766.7 µg·h/mL
COc1ccc([C@@H]2CC(=O)c3c(O)cc(O)cc3O2)cc1O [HST, hesperetin] | detected in urine, but not quantified |  |  |  | 
C[C@@H]1O[C@@H](OC[C@H]2O[C@@H](Oc3c(-c4ccc(O)c(O)c4)oc4cc(O)cc(O)c4c3=O)[C@H](O)[C@@H](O)[C@@H]2O)[C@H](O)[C@H](O)[C@H]1O [RUT, rutin] |  | ~0.19 mg | 780.2 ± 10.39 ng/mL | 1% | AUC(0-inf) [2]: 12820 ± 78.9 µg·h/mL; AUC(0-t) [2]: 12810 ± 77.3 µg·h/mL; Tmax [2]: 8 h; half-life [2]: 3.98 ± 0.53 h

Continued, in another order:

mean concentration in urine [1] | approximate average daily output in urine [2] | C max, peak concentration in urine [2, 3] | percentage excreted in urine within 24 h of the administered dose [2] | SMILES | further results
5427.34 ng/mL |  |  |  | Oc1cc(O)c2c(c1)OC(c1ccc(O)c(O)c1)C(O)C2 (racemic) [(±)-CA, (±)-catechin] | 
 | ~0.14 mg | 228.0 ± 5.34 ng/mL | 17% | O=c1c(-c2ccc(O)cc2)coc2cc(O)ccc12 [DA, daidzein] | AUC(0-inf) [2]: 7730 ± 414 µg·h/mL; AUC(0-t) [2]: 7710 ± 410 µg·h/mL; Tmax [2]: 7 h; half-life [2]: 4.43 ± 0.86 h
73.57 ng/mL |  |  |  | C[C@@H]1O[C@@H](Oc2c(-c3ccc(O)c(O)c3)oc3cc(O)cc(O)c3c2=O)[C@H](O)[C@H](O)[C@H]1O [QUR, quercitrin] | 

Reference: PMC3044235 (Analytical and Bioanalytical Chemistry, 2010)
